This note sets out measurements from ChEMBL document CHEMBL1126247, “Iodoaminopotentidine and related compounds: a new class of ligands with high affinity and selectivity for the histamine H2 receptor” (J Med Chem, 1992).

Assay [1] addresses Histamine H2 receptor (Cavia porcellus) (UniProt P47747). The assay is described as follows: Histamine H2 receptor antagonistic activity at a concentration of 0.1 uM on the isolated guinea pig right atrium. The note with it: Cardiac atrium. In kind it is functional, tissue-based.
Assay [2] has the same target. The assay can be described thus: Inhibition of the positive chronotropic response (histamine H2 receptor antagonism) of guinea pig right atrium relative to cimetidine. The format is functional, tissue-based. The note with it: Cardiac atrium.
The target is the same in assay [3]. The assay can be described thus: Histamine H2 receptor antagonistic activity at a concentration of 0.3 and 0.1 uM on the isolated guinea pig right atrium. The format is functional, tissue-based. The note with it: Cardiac atrium.
For assay [4], the target named is T1, Histamine H2 receptor (Cavia porcellus, UniProt P47747). The assay can be described thus: Inhibition of [125I]APT binding to histamine H2 receptor in guinea pig cerebral membranes. The format is cell membranes. A digest of the protocol:
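Striatal membranes from male Hartley guinea pigs (200-300 g) in 50 mM sodium/potassium phosphate, pH 7.5, with 0.1% gelatin. Membranes incubated with 125I-APT 120 min at 25 °C, in triplicate. Stopped with cold buffer containing 0.1% BSA, then filtered on polyethylenimine-treated glass-fiber filters and γ-counted. […] Azido compounds handled under dim light.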

Assay [5] addresses T1, Histamine H2 receptor. The assay is described as follows: Histamine H2 receptor antagonistic activity on the isolated guinea pig right atrium. The note with it: read-out: pA2 (converted).
The target in assay [6] is Histamine H2 receptor (Cavia porcellus) (UniProt P47747). The assay can be described thus: Histamine H2 receptor antagonistic activity at concentrations of 0.3,1 and 3 uM on the isolated guinea pig right atrium. In kind it is functional, tissue-based. The note with it: Cardiac atrium.
The target in assay [7] is Muscarinic acetylcholine receptor M3 (Cavia porcellus) (UniProt Q8VH26). The assay can be described thus: muscarinic acetylcholine receptor M3 antagonistic activity at concentrations of 3 and 10 uM on the isolated guinea pig iluem. In kind it is functional. The method in brief:
(§1)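 Guinea pig proximal ileum, isotonic recording under a 10 mN load in gassed Tyrode's solution. Cumulative carbachol (3-300 nM) curves as reference agonist. Antagonist incubated 10 min. pK_B calculated from concentration ratio, or pA2 by Schild plot.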

The target in assay [8] is Serotonin 2 (5-HT2) receptor (Rattus norvegicus) (UniProt P30994+P08909+P14842). The assay is described as follows: 5-hydroxytryptamine 2 receptor antagonistic activity at concentrations of3,10 and 30 uM on the rat tail artery. The format is functional, tissue-based. A digest of the protocol: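 Endothelium-denuded ventral tail artery segments from male Wistar rats (280-350 g), resting force 5 mN, 120 min equilibration with one 1 μM 5-HT priming. Two to three cumulative 5-HT (0.01-10 μM) curves per preparation.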

Assay [9] has as its target Histamine H2 receptor (Cavia porcellus) (UniProt P47747). The assay is described as follows: Histamine H2 receptor antagonistic activity on the isolated guinea pig right atrium determined by Schild plot. The note with it: Cardiac atrium. In kind it is functional, tissue-based.
Assay [10] has as its target Histamine H1 receptor (Cavia porcellus) (UniProt P31389). The assay can be described thus: Histamine H1 receptor antagonistic activity at concentrations of 3 and 10 uM on the isolated guinea pig iluem. In kind it is functional. The method in brief: (§2)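 Whole proximal guinea pig ileum segments in Tyrode's solution gassed with 95% O2/5% CO2, isotonic recording at 10 mN load. Cumulative histamine (0.01-3 μM) curves. Antagonist applied 10 min before the curve. pK_B from concentration ratio, or pA2 by Schild plot.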

For assay [11], the target named is Beta-1 adrenergic receptor (Cavia porcellus) (UniProt B0FL73). The assay can be described thus: Beta-1 Adrenergic receptor antagonistic activity at concentrations of 10 and 30 uM on the isolated guinea pig right atrium. The note with it: Cardiac atrium. The format is functional, tissue-based. The method in brief: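 Spontaneously beating guinea pig right atrium, isometric recording of chronotropic response. Cumulative isoprenaline (0.1-30 nM) curves as reference agonist. Incubation handled as in the H2 protocol. pK_B = -log[antagonist] + log(concentration ratio - 1).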

Assay [12] has as its target Adrenergic receptor alpha-1 (Rattus norvegicus) (UniProt P15823+P23944+P43140). The assay is described as follows: Alpha-1 adrenergic receptor antagonistic activity at concentrations of 3,10,30and 100 uM on the rat aorta. In kind it is functional. The method in brief:
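Endothelium-denuded thoracic aortic rings from the same rats, mounted isometrically, resting force 20 mN. Equilibration 140 min with two primings of 0.1 μM (R)-phenylephrine. Cumulative (R)-phenylephrine (0.003-10 μM) curves recorded with 1 μM (±)-propranolol present.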

The nature of assay [13]: Inhibition of the positive chronotropic response (H2-antagonism) of guinea pig right atrium relative to cimetidine. The format is functional, Cavia porcellus, Cardiac atrium.
For assay [14], the target named is Histamine H2 receptor (Cavia porcellus) (UniProt P47747). The assay is described as follows: Histamine H2 receptor antagonistic activity at a concentration of 30 uM on the isolated guinea pig right atrium. The format is functional, tissue-based. The note with it: Cardiac atrium.
In assay [15] the target is Muscarinic acetylcholine receptor M3 (Cavia porcellus, UniProt Q8VH26). The assay can be described thus: muscarinic acetylcholine receptor M3-antagonistic activity on the isolated guinea pig ileum determined by Schild plot. In kind it is functional, tissue-based. The note with it: read-out: pA2 (converted). The method in brief:
as §1

For assay [16], the target named is Histamine H1 receptor (Cavia porcellus) (UniProt P31389). The assay can be described thus: (§3) Histamine H1 receptor antagonistic activity on the isolated guinea pig ileum determined by Schild plot. The format is functional, tissue-based. The method in brief:
as §2

In another assay the target is Histamine H1 receptor (Cavia porcellus, UniProt P31389). The description is as §3. The note with it: read-out: pA2 (converted). The format is functional, tissue-based. The method in brief: as §2
The target of assay [17] is Muscarinic acetylcholine receptor M3 (Cavia porcellus) (UniProt Q8VH26). The assay is described as follows: muscarinic acetylcholine receptor M3 antagonistic activity on the isolated guinea pig ileum determined by Schild plot. The format is functional, tissue-based. The method in brief:
as §1

Assay [18] has as its target Histamine H2 receptor (Cavia porcellus) (UniProt P47747). The assay is described as follows: Histamine H2 receptor antagonistic activity at concentrations of 0.03 and 0.1 uM on the isolated guinea pig right atrium. The format is functional, tissue-based. The note with it: Cardiac atrium.
For assay [19] the target is unchanged. The assay can be described thus: Histamine H2 receptor antagonism at a concentration of 1 umolar on the isolated guinea pig right atrium. The format is functional, tissue-based. The note with it: Cardiac atrium.

T1 sequence (P47747 whole entry): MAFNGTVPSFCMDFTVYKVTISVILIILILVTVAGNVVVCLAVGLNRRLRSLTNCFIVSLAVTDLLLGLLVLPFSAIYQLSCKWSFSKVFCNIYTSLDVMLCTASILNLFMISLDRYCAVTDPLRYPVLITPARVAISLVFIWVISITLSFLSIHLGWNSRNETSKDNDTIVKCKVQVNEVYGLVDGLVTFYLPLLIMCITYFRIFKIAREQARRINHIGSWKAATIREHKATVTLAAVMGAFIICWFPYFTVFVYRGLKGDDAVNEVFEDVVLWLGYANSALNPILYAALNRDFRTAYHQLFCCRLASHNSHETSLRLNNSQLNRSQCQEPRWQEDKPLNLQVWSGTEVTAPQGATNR
Chain of Histamine H2 receptor (Cavia porcellus) (P47747 whole entry): as above
Chain of Muscarinic acetylcholine receptor M3 (Cavia porcellus) (Q8VH26 1-587): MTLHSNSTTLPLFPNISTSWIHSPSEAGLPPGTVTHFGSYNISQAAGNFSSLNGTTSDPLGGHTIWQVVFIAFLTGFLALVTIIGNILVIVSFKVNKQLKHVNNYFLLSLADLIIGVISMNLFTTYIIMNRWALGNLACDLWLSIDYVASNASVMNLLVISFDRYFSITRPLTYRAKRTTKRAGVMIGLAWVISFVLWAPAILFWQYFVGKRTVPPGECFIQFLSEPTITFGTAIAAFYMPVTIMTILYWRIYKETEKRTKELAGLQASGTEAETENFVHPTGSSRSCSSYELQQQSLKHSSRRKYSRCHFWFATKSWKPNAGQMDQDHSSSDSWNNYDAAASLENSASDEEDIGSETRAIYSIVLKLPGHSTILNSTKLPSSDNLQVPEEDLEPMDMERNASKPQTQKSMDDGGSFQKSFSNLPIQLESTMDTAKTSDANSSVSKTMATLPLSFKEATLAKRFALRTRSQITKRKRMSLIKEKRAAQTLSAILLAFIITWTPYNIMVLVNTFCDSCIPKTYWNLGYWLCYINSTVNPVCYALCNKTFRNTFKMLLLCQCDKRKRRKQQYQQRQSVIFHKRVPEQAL
Chain of Histamine H1 receptor (Cavia porcellus) (P31389 whole entry): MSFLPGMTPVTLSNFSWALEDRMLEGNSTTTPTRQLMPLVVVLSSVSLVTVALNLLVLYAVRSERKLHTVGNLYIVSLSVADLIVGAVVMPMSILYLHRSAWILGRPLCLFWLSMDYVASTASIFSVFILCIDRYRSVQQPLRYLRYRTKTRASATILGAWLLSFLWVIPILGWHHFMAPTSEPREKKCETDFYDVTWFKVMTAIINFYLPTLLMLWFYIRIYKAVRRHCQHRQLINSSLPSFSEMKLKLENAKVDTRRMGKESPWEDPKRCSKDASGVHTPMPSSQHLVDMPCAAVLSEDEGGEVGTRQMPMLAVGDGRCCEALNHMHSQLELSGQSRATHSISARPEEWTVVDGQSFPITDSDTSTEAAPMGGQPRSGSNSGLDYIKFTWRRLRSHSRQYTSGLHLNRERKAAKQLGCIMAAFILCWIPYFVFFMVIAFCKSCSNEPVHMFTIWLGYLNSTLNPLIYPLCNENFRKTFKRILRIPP
Chain of Serotonin 2 (5-HT2) receptor (Rattus norvegicus) (P08909 whole entry, looked up): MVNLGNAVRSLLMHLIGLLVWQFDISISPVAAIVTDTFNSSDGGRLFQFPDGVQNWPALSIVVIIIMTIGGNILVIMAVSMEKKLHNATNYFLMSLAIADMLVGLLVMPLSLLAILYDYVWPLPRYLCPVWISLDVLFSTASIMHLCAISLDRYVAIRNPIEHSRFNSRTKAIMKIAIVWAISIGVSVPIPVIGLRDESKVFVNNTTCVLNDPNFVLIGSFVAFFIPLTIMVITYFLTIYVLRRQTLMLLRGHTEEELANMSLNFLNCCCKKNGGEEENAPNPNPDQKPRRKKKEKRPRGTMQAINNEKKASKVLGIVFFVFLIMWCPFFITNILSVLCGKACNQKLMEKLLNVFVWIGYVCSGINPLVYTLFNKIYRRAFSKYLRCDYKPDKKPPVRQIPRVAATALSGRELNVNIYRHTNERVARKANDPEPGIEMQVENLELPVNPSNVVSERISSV
Chain of Serotonin 2 (5-HT2) receptor (Rattus norvegicus) (P14842 whole entry, looked up): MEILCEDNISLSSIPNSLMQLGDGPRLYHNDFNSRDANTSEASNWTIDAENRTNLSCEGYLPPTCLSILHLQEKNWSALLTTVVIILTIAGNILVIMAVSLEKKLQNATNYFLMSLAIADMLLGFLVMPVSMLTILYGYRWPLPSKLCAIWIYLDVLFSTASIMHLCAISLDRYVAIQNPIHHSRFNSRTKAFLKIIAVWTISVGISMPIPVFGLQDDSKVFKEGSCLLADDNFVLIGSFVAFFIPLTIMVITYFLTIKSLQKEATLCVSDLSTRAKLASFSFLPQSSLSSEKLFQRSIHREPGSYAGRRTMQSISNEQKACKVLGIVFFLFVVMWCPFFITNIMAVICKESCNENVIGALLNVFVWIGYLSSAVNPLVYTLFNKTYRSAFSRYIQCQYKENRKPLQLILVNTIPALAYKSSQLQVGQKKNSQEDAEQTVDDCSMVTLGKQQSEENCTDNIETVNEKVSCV
Chain of Serotonin 2 (5-HT2) receptor (Rattus norvegicus) (P30994 whole entry, looked up): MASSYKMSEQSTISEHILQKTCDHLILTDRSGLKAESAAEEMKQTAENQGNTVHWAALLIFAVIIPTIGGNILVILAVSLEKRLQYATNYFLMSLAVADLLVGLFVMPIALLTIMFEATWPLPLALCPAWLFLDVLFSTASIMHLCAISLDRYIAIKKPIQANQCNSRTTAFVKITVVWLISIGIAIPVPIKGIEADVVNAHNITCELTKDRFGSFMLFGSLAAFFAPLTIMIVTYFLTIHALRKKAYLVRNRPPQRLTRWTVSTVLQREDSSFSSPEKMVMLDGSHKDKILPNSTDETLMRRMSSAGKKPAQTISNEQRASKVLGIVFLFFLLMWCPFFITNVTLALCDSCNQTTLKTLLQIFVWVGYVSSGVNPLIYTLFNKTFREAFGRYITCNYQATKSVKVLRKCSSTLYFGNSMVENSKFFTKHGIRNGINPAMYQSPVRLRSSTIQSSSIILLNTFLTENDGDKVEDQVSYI
Chain of Muscarinic acetylcholine receptor M3 (Q8VH26 whole entry): as the sequence (Q8VH26 1-587) above
Chain of Beta-1 adrenergic receptor (Cavia porcellus) (B0FL73 1-467): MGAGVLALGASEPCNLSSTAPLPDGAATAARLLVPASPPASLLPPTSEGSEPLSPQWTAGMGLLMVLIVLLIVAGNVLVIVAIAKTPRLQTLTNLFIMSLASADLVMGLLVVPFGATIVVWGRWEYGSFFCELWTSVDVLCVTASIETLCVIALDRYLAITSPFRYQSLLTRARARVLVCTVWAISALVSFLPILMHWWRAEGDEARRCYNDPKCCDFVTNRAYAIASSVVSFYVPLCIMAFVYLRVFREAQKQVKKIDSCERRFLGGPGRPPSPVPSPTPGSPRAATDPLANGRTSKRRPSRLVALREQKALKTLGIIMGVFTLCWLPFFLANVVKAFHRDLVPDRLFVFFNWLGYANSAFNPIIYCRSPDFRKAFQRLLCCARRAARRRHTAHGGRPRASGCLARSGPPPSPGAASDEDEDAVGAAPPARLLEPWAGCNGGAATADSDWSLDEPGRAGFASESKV
Chain of Histamine H1 receptor (P31389 whole entry): as the sequence (P31389 whole entry) above

Usually pKB stands for the KB on a negative log10 scale, so that one unit is a factor of ten. A low value points to a large KB. With `N#CN/C(=N\CCNc1ccccc1[N+](=O)[O-])NCCCOc1cccc(CN2CCCCC2)c1`, the negative logarithm of the KB (pKB) in [1] turned out to be 7.45. In addition, the Relative potency in [2] turned out to be 1120%.
`N#CN/C(=N\CCCNc1ccccc1[N+](=O)[O-])NCCCOc1cccc(CN2CCCCC2)c1` returned a pKB in [3] of 7.52. The Relative potency in assay [2] was 1320%.
In general, Ki refers to the equilibrium dissociation constant of an inhibitor or competing ligand from its target. Lower therefore signals tighter binding. At Histamine H2 receptor [4], `N#CN=C(NCCCOc1cccc(CN2CCCCC2)c1)NCCNC(=O)c1ccc(N)c(I)c1` showed a Ki of 0.708 nM. Also, the Kb at Histamine H2 receptor [5] is 27.5 nM.
Regarding `N#CN/C(=N\CCNC(=O)c1ccc(N=[N+]=[N-])c(I)c1)NCCCOc1cccc(CN2CCCCC2)c1`, the negative logarithm of the KB (pKB) in [6] came out at 6.98; in assay [7], 5.48; in assay [8], 6.05; in [10], 5.62; in assay [11] it was 5.12; in assay [12] it was 6.17. The Slope in [9] was 1.2. The same compound returned a Relative potency in assay [2] of 257%.
Regarding `N#CN/C(=N\CCCOc1cccc(CN2CCCCC2)c1)N1CCN(C(=O)c2ccccc2)CC1`, the Relative potency in assay [13] was determined as 6%. In assay [14], this compound returned a negative-log KB (pKB) of 5.16.
For `N#CN/C(=N\CCNC(=O)c1cc(I)c(N)c(I)c1)NCCCOc1cccc(CN2CCCCC2)c1`, the Kb in assay [15] is 1700 nM; at Histamine H1 receptor, 1580 nM; on Histamine H2 receptor [5], 16.2 nM. Moreover, the Slope in assay [16] was found to be 0.91; in [17], 1.04. Moreover, the pKB in [18] worked out at 7.79. The Relative potency in assay [2] was 2460%.
`CNC(=C[N+](=O)[O-])NCCSCc1ccc(CN(C)C)o1` [RANITIDINE] showed an inhibition constant (Ki) on Histamine H2 receptor [4] of 53.7 nM. The pKB in assay [19] stood at 7.2. The Relative potency in assay [2] turned out to be 631%.
